Test [1] deals with Rattus norvegicus. The experiment in a line: The mean increase in paw volume was compared between drug treated groups and placebo to calculate the percent inhibition in rats at 0.02 mmol/kg by carrageenan Edema Assay; 0-19. The test is classed as functional.
For test [2], the system named is Rattus norvegicus. Description: The mean increase in paw volume was compared between drug treated groups and placebo to calculate the percent inhibition in rats at 0.02 mmol/kg by carrageenan Edema Assay; 20-29. It is filed as functional.
Test [3] relates to Rattus norvegicus. The experiment in a line: The mean increase in paw volume was compared between drug treated groups and placebo to calculate the percent inhibition in rats at 0.02 mmol/kg by carrageenan Edema Assay; 40-49. It is filed as functional.
Test [4] concerns Rattus norvegicus. The experiment in a line: The percent inhibition was calculated from the average differences in hind paw volume between the adjuvant injected controls and the adjuvant-injected medicated rats at 0.08 mmol/kg; 90-99. It is filed as functional.
Test [5] relates to Rattus norvegicus. The experiment in a line: The mean increase in paw volume was compared between drug treated groups and placebo to calculate the percent inhibition in rats at 0.08 mmol/kg by carrageenan Edema Assay; 30-39. The test is classed as functional.
Test [6] concerns Rattus norvegicus. The experiment in a line: The mean increase in paw volume was compared between drug treated groups and placebo to calculate the percent inhibition in rats at 0.02 mmol/kg by carrageenan Edema Assay; 30-39. It is filed as functional. As to conditions: Rattus norvegicus.
Test [7] deals with Rattus norvegicus. Description: The percent inhibition was calculated from the average differences in hind paw volume between the adjuvant injected controls and the adjuvant-injected medicated rats at 0.08 mmol/kg; 60-69. The test is classed as functional. The note with it: Rattus norvegicus.
For test [8], the system named is Rattus norvegicus. Description: The percent inhibition was calculated from the average differences in hind paw volume between the adjuvant injected controls and the adjuvant-injected medicated rats at 0.08 mmol/kg; 40-49. It is filed as functional.
The test system of test [9] is Rattus norvegicus. The experiment in a line: The mean increase in paw volume was compared between drug treated groups and placebo to calculate the percent inhibition in rats at 0.08 mmol/kg by carrageenan Edema Assay; 40-49. It is filed as functional.
Test [10] has as its system Rattus norvegicus. Description: The percent inhibition was calculated from the average differences in hind paw volume between the adjuvant injected controls and the adjuvant-injected medicated rats at 0.08 mmol/kg; 70-79. The test is classed as functional.
The species entered for test [11] is Rattus norvegicus. The experiment in a line: Compound was evaluated for highest non-ulcerogenic dose (less than 50% ulcer incidence). It is filed as functional. The note with it: read-out: ED50. In short, it runs like this: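 Taken from the 21-day adjuvant arthritis test in male Sprague-Dawley rats dosed orally each day from the day of adjuvant injection. Small intestines and stomachs were examined for ulceration at the end. The value is the highest dose giving less than 50% ulcer incidence.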

The subject of test [12] is Rattus norvegicus. The experiment in a line: Antiinflammatory efficacy is measured by the percent inhibition of paw volume during the 3 week adjuvant arthritis test at 0.005 mM/kg (2.11 mg). It is filed as functional. In short, it runs like this:
(§1)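 Male Sprague-Dawley rats (200–230 g) were used in groups of eight. Each received 0.1 mL of 0.6% M. butyricum in heavy mineral oil into the plantar tissue of one hind paw. Daily oral gavage in 1% gum tragacanth or corn oil-water emulsion began on the injection day and ran 21 days. Total hind paw volume was measured by mercury displacement, and inhibition was taken versus vehicle-treated adjuvant controls.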

Test [13] relates to Rattus norvegicus. The experiment in a line: The percent inhibition was calculated from the average differences in hind paw volume between the adjuvant injected controls and the adjuvant-injected medicated rats at 0.08 mmol/kg; 80-89. The test is classed as functional.
Test [14] has as its system Rattus norvegicus. Description: Ulcerogenicity was measured in intestine during the 3 week adjuvant arthritis test, no of animals with ulcers out of 4 animals tested at 0.02 mM/kg (8.43 mg) was reported. The test is classed as functional. The method in brief: (§2)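 In the 21-day adjuvant arthritis model, male Sprague-Dawley rats (200–230 g) received an M. butyricum mineral-oil suspension into one hind paw. They were dosed daily by gavage from the day of injection. At the end of the study the rats were killed, and the small intestines were examined for ulcers. Results are given as the number of ulcerated animals over the number tested.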

Test [15] has as its system Rattus norvegicus. The experiment in a line: Ulcerogenicity was measured in stomach during the 3 week adjuvant arthritis test, no of animals with ulcers out of 8 animals tested at 0.08 mM/kg (33.7 mg) was reported. The test is classed as functional. The method in brief: (§3)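 Male Sprague-Dawley rats (200–230 g) were injected in the plantar tissue of one hind paw with 0.1 mL of 0.6% M. butyricum suspension in heavy mineral oil. Daily oral gavage began on the day of adjuvant injection and ran for the 21 days, with drug suspended in 1% gum tragacanth or a corn oil-water emulsion. At the end the rats were sacrificed and the small intestine and stomach were examined for ulcers. Results are given as animals with ulcers/animals tested.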

Test [16] deals with Rattus norvegicus. The experiment in a line: Ulcerogenicity was measured in intestine during the 3 week adjuvant arthritis test, no of animals with ulcers out of 8 animals tested at 0.08 mM/kg (33.7 mg) was reported. The test is classed as functional. The method in brief: as §2
Test [17] concerns Rattus norvegicus. The experiment in a line: Ulcerogenicity was measured in stomach during the 3 week adjuvant arthritis test, no of animals with ulcers out of 4 animals tested at 0.02 mM/kg (8.43 mg) was reported. It is filed as functional. The method in brief:
as §3

Test [18] has as its system Rattus norvegicus. The experiment in a line: Ulcerogenicity was measured in intestine during the 3 week adjuvant arthritis test, no of animals with ulcers out of animals tested at 0.16 mM/kg (67.4 mg) was reported; toxic. The test is classed as functional, organism-based. The method in brief:
as §3

Test [19] has as its system Rattus norvegicus. The experiment in a line: Antiinflammatory efficacy is measured by the weight gain in rats during the 3 week adjuvant arthritis test at 0.08 mM/kg (33.7 mg). The test is classed as functional. In short, it runs like this: (§4)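 Rats were adjuvant-injected (M. butyricum in mineral oil, one hind paw) or given a mineral-oil placebo. They were dosed by gavage daily for 21 days from the injection day, with vehicle only for both control groups, then weighed at the end. Weight gain % = (treated − adjuvant control)/(negative control − adjuvant control) × 100.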

For test [20], the system named is Rattus norvegicus. Description: Antiinflammatory efficacy is measured by the weight gain in rats during the 3 week adjuvant arthritis test at 0.02 mM/kg (8.43 mg). It is filed as functional. The method in brief: as §4
For test [21], the system named is Rattus norvegicus. The experiment in a line: Antiinflammatory efficacy is measured by the weight gain in rats during the 3 week adjuvant arthritis test at 0.005 mM/kg (2.11 mg). It is filed as functional. In short, it runs like this:
as §4

Test [22] relates to Rattus norvegicus. The experiment in a line: Antiinflammatory efficacy is measured by the percent inhibition of paw volume during the 3 week adjuvant arthritis test at 0.02 mM/kg (8.43 mg). It is filed as functional. In short, it runs like this: as §1
The test system of test [23] is Rattus norvegicus. Description: Antiinflammatory efficacy is measured by the percent inhibition of paw volume during the 3 week adjuvant arthritis test at 0.08 mM/kg (33.7 mg). It is filed as functional. In short, it runs like this:
as §1

The text below walks through data of ChEMBL document CHEMBL1122782, “Bulky amine analogues of ketoprofen: potent antiinflammatory agents” (J Med Chem, 1984).

Take `COc1ccc(C(O)c2cccc(C(C)CN3CCCCC3CC3CCCCC3)c2)cc1` (centres undefined): in the test with Rattus norvegicus [1], the inhibition in vivo – broadly, how much of the control response was suppressed – at 20 µmol/kg was 0%.

`Cc1ccccc1C(=O)c1cccc(C(C)CN2CCCCC2CC2CCCCC2)c1` (centres undefined): the inhibition in vivo at 20 µmol/kg in the test with Rattus norvegicus [2] was 20%.

With `CC(CN1CCCCC1CC1CCCCC1)c1cccc(/C(=N\O)c2ccccc2)c1` (centres undefined), the inhibition in vivo at 20 µmol/kg in the test on Rattus norvegicus [3] is 40%. In addition, the inhibition in vivo at 80 µmol/kg in the test on Rattus norvegicus [4] is 90%.

With `NC(c1ccccc1)c1cccc(CCN2CCOCC2)c1` (centres undefined), in the test with Rattus norvegicus [1], the inhibition in vivo at 20 µmol/kg is 0%.

With `CC(CN1CCCCC1CC1CCCCC1)c1cccc(C(O)c2cccc(Cl)c2)c1` (centres undefined), the inhibition in vivo at 20 µmol/kg with Rattus norvegicus [1] was 0%.

As for `CC(CN1CCCCC1C1CCCCC1)c1cccc(C(=O)c2ccccc2)c1` (centres undefined), the inhibition in vivo at 80 µmol/kg in the test on Rattus norvegicus [5] was 30%; with Rattus norvegicus [4] it was 90%.

Regarding `CC(CN1CCCCC1CC1CCCCC1)c1cccc(C(N)c2ccccc2)c1` (centres undefined), the inhibition in vivo at 20 µmol/kg in the test with Rattus norvegicus [6] is 30%. Further, the inhibition in vivo at 80 µmol/kg in the test on Rattus norvegicus [4] is 90%.

For the compound `Cc1ccc(C(O)c2cccc(C(C)CN3CCCCC3CC3CCCCC3)c2)cc1` (centres undefined), the inhibition in vivo at 20 µmol/kg in the test with Rattus norvegicus [1] was 0%.

Take `CC(CN1CCCCC1CCCC1CCCCC1)c1cccc(C(O)c2ccccc2)c1` (centres undefined): in the test on Rattus norvegicus [6], the inhibition in vivo at 20 µmol/kg was 30%.

Turning to `CC(CN1CCCCC1CCCC1CCCCC1)c1cccc(C(=O)c2ccccc2)c1` (centres undefined), in the test with Rattus norvegicus [5], the inhibition in vivo at 80 µmol/kg is 30%.

On to `Cc1cccc(C(=O)c2cccc(C(C)CN3CCCCC3CC3CCCCC3)c2)c1` (centres undefined), for which the inhibition in vivo at 20 µmol/kg in the test with Rattus norvegicus [1] was 0%.

As for `CC(CN1CCCCC1CC1CCCCC1)c1cccc(Cc2ccccc2)c1` (centres undefined), in the test with Rattus norvegicus [2], the inhibition in vivo at 20 µmol/kg was 20%. For the same compound, the inhibition in vivo at 80 µmol/kg with Rattus norvegicus [4] is 90%.

Turning to `OC(c1ccccc1)c1cccc(CCN2CCCCC2CC2CCCCC2)c1` (centres undefined), in the test with Rattus norvegicus [1], the inhibition in vivo at 20 µmol/kg is 0%.

`CC(CN1CCCCC1CC1CCCCC1)c1cccc(C(C)(O)c2ccccc2)c1` (centres undefined): the inhibition in vivo at 20 µmol/kg in the test on Rattus norvegicus [1] is 0%.

In the case of `COc1ccc(C(=O)c2cccc(C(C)CN3CCCCC3CC3CCCCC3)c2)cc1` (centres undefined), the inhibition in vivo at 20 µmol/kg in the test with Rattus norvegicus [2] is 20%. Further, in the test with Rattus norvegicus [7], the inhibition in vivo at 80 µmol/kg is 60%.

Consider `CC(CN1CCCCC1CC1CCCCC1)c1cccc(C(=O)c2ccc(Cl)c(Cl)c2)c1` (centres undefined), for which, in the test on Rattus norvegicus [1], the inhibition in vivo at 20 µmol/kg is 0%.

For `O/N=C(/c1ccccc1)c1cccc(CCN2CCOCC2)c1`, the inhibition in vivo at 20 µmol/kg in the test on Rattus norvegicus [1] was 0%.

With `CN(C)CCCNCCc1cccc(C(=O)c2ccccc2)c1`, the inhibition in vivo at 80 µmol/kg in the test with Rattus norvegicus [5] is 30%; in the test on Rattus norvegicus [8], 40%.

For `CC(CN1CCC(CN2CCCCC2)CC1)c1cccc(C(=O)c2ccccc2)c1` (centres undefined), the inhibition in vivo at 80 µmol/kg in the test on Rattus norvegicus [9] was 40%; with Rattus norvegicus [4], 90%.

Regarding `CC(CN1CCCCC1CC1CCCCC1)c1cccc(C(C)c2ccccc2)c1` (centres undefined), the inhibition in vivo at 20 µmol/kg in the test on Rattus norvegicus [1] is 0%.

Turning to `O=C(c1ccccc1)c1cccc(CCN2CCCCC2CC2CCCCC2)c1` (centres undefined), the inhibition in vivo at 20 µmol/kg in the test with Rattus norvegicus [2] was 20%.

For the compound `Cc1ccc(C(=O)c2cccc(C(C)CN3CCCCC3CC3CCCCC3)c2)cc1` (centres undefined), in the test on Rattus norvegicus [1], the inhibition in vivo at 20 µmol/kg is 0%.

On to `CC(CN1CCCCC1CCC1CCCCC1)c1cccc(C(=O)c2ccccc2)c1` (centres undefined), for which the inhibition in vivo at 80 µmol/kg is 30% in the test on Rattus norvegicus [5] and 90% with Rattus norvegicus [4].

`CC(CN1CCCC1CC1CCCCC1)c1cccc(C(=O)c2ccccc2)c1` (centres undefined): the inhibition in vivo at 80 µmol/kg is 40% in the test with Rattus norvegicus [9] and 70% in the test on Rattus norvegicus [10].

For the compound `CC(CN1CCOCC1)c1cccc(C(N)c2ccccc2)c1` (centres undefined), the figures for the inhibition in vivo at 80 µmol/kg with Rattus norvegicus [9] and in the test with Rattus norvegicus [10] were 40% and 70%, respectively.

Consider `CC(CN1CCCCC1)c1cccc(C(=O)c2ccccc2)c1` (centres undefined), for which the inhibition in vivo at 80 µmol/kg was 30% in the test on Rattus norvegicus [5] and 40% in the test on Rattus norvegicus [8].

On to `CC(CN1CCCCC1CC1CCCCC1)c1cccc(C(=O)c2ccc(F)cc2)c1` (centres undefined), for which, in the test filed under Rattus norvegicus [11], the highest non-ulcerogenic dose is 3 µmol/kg. Further, the results for the Inhibition in the test on Rattus norvegicus [12], with Rattus norvegicus [22] and in the test with Rattus norvegicus [23] were 61%, 55% and 85%, respectively. Also, the inhibition in vivo at 20 µmol/kg with Rattus norvegicus [6] was 30%. Also, the inhibition in vivo at 80 µmol/kg in the test with Rattus norvegicus [13] is 80%. In addition, the Ulcerogenic index with Rattus norvegicus [14] was 1; in the test with Rattus norvegicus [15] it was 1; in the test on Rattus norvegicus [16] it was 3; in the test on Rattus norvegicus [17], 0; in the test with Rattus norvegicus [18] it was “Toxic”. The values for the Weight gain in the test with Rattus norvegicus [19], in the test on Rattus norvegicus [20] and with Rattus norvegicus [21] were 81%, 31% and 50%, respectively.

Take `CC(CN1CCCCC1CC1CCCCC1)c1cccc(C(O)c2c(Cl)cccc2Cl)c1` (centres undefined): in the test with Rattus norvegicus [1], the inhibition in vivo at 20 µmol/kg is 0%.

In the case of `CC(CN1CCCCC1CC1CCCCC1)c1cccc(C(=O)c2ccccc2Cl)c1` (centres undefined), the inhibition in vivo at 20 µmol/kg in the test on Rattus norvegicus [6] is 30%. For the same compound, the inhibition in vivo at 80 µmol/kg with Rattus norvegicus [10] is 70%.
